Assay outcomes: PubChem BioAssay, Broad Institute
A1 apoptosis 2 = compounds inhibiting A1, read as caspase activation; caspase activation, % (concentration not given with the values); MEF A1-2A-BIM cells, caspase-Glo luminescence, 3 h; percent of clofoctol response, DMSO zero; 24,000 tested, under 10 active; in the data active = caspase activation above about 5.9%; inconclusive = no clear call, values can overlap the other calls; inactive = below about 2.2%
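Material: mouse embryonic fibroblasts co-expressing A1 and BIM (A1-2A-BIM), primed for A1 dependence / Quantity: 2500 cells/well / Buffer or medium: RPMI-1640 growth medium with 10% FBS / Doses: 50 nL compound per well, pinned / Schedule: 3 h compound exposure at 37 °C / Signal: Caspase-Glo luminescence (DEVD substrate) / Measure: Caspase-3/7 activation, seen as rise in luminescence signal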
INS-1E rescue = rescue of cytokine-induced death in INS-1E beta cells; INS-1E cytokine-induced death, ATP luminescence, 48 h; normalised: neutral wells 0, positive control 100; protection from cytokine-induced ATP loss, % at 10 µM; actives 0.1% (n = 20,000);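 active = mean replicate protection from cytokine-induced ATP loss at least 50% and at least 75% of replicates each reaching 50%; inconclusive = meets only one of the two criteria, mean or replicate share; inactive = fails both the mean and replicate share criteria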
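Assay system: INS-1E rat cells / Quantity: 8000 cells per well / Medium: RPMI without phenol red, 5% FBS / Probe or stimulus: three-cytokine cocktail (IFN-γ, TNF-α, IL-1β) / Dosing: one compound concentration, pin transfer / Timing: 48 h co-treatment, 10 min post-lysis read / Technique: CellTiter-Glo luminescence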
T cruzi intra = intracellular Trypanosoma cruzi inhibition. actives 4.9% (n = 22,000). activity score (inhibition), % at 5.01 µM. intracellular Trypanosoma cruzi in host cells, plate reader; in the data active = activity score above about 55%; inconclusive = no clear call, values can overlap the other calls;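 note: parasites and compound incubated about four days before reading; 0% = median of neutral control wells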
Numbers without * were called inactive. Many of the other results were omitted from the sample, so hits are more common in it than they were.

C[C@@H]1CN([C@H](C)CO)C(=O)c2cc(NC(=O)Nc3ccc4c(c3)OCO4)ccc2O[C@H]1CN(C)Cc1ccc(Oc2ccccc2)cc1 was read as T cruzi intra -5.6.
C[C@@H]1CN([C@@H](C)CO)C(=O)Cc2cc(NC(=O)NC3CCCCC3)ccc2O[C@@H]1CN(C)Cc1ccc(C(=O)Nc2ccccc2N)cc1 was read as A1 apoptosis 2 1.0.
Screening C[C@@H]1CN([C@@H](C)CO)C(=O)c2cc(NS(=O)(=O)c3ccc(Cl)cc3)ccc2O[C@@H](C)CCCCO[C@@H]1CN(C)C(=O)Nc1cccc2ccccc12 returned A1 apoptosis 2 -0.4.
`CC(C)NC(=O)Nc1ccc2c(c1)CC(=O)N([C@H](C)CO)C[C@H](C)[C@H](CN(C)S(=O)(=O)c1ccc(Cl)cc1)O2` gave A1 apoptosis 2 -0.4, INS-1E rescue 1.1 and T cruzi intra -5.1.
`Cc1noc(C)c1NC(=O)Nc1cccc2c1O[C@@H](CN(C)S(=O)(=O)c1ccccc1)[C@H](C)CN([C@H](C)CO)C2=O` gave INS-1E rescue 11.2 and T cruzi intra -11.4.
C[C@H]1CN([C@@H](C)CO)C(=O)Cc2cc(NS(=O)(=O)c3ccccc3)ccc2O[C@@H]1CN(C)S(=O)(=O)c1ccc(Cl)cc1 was read as A1 apoptosis 2 0.6, INS-1E rescue 5.9 and T cruzi intra 4.5.
C[C@@H]1CCCCO[C@H](CN(C)Cc2ccc(Cl)c(Cl)c2)[C@@H](C)CN([C@H](C)CO)C(=O)c2cc(NS(=O)(=O)c3ccc(F)cc3)ccc2O1 was read as INS-1E rescue -28.7 and T cruzi intra 65.5*.
C[C@@H]1CN([C@H](C)CO)C(=O)c2cccc(NC(=O)CCCCCC(=O)Nc3ccccc3N)c2O[C@H]1CN(C)Cc1ccc(-c2ccccc2)cc1 was read as INS-1E rescue -6.8 and T cruzi intra 71.4*.
For C[C@@H]1CN([C@H](C)CO)C(=O)Cc2cc(NC(=O)Nc3ccc(C(F)(F)F)cc3)ccc2O[C@@H]1CN(C)S(=O)(=O)c1cn(C)cn1 the results were A1 apoptosis 2 0.1, INS-1E rescue 16.4 and T cruzi intra -24.9.
CCCN(C)C[C@H]1OCc2cn(nn2)CCCC(=O)N([C@@H](C)CO)C[C@H]1C was read as A1 apoptosis 2 0.0.
For C[C@H]1CN([C@@H](C)CO)C(=O)c2cccc(NC(=O)Nc3ccc(C(F)(F)F)cc3)c2O[C@@H]1CN(C)Cc1ccc(C(F)(F)F)cc1 the results were A1 apoptosis 2 -2.0, INS-1E rescue -109.2 and T cruzi intra 35.2.
`Cc1ccc(S(=O)(=O)Nc2cccc3c2O[C@H](CN(C)Cc2ccc(C(=O)Nc4ccccc4N)cc2)[C@H](C)CN([C@H](C)CO)C3=O)cc1` gave INS-1E rescue 22.6 and T cruzi intra 50.0.
`C[C@H]1CN([C@@H](C)CO)C(=O)c2cc(NC(=O)Nc3ccc(C(F)(F)F)cc3)ccc2O[C@H]1CN(C)Cc1ccc(C(F)(F)F)cc1` gave A1 apoptosis 2 -0.4, INS-1E rescue -14.4 and T cruzi intra inconclusive.
`COc1cccc(-c2cnc3c(c2)C(=O)N([C@H](C)CO)C[C@H](C)[C@H](CN(C)S(C)(=O)=O)O3)c1` gave A1 apoptosis 2 0.6 and T cruzi intra 3.6.
Screening C[C@H]1CN([C@@H](C)CO)C(=O)c2cccc(NS(=O)(=O)c3ccc(Cl)cc3)c2O[C@H]1CN(C)Cc1ccc(C(=O)Nc2ccccc2N)cc1 returned A1 apoptosis 2 -0.3, INS-1E rescue 7.7 and T cruzi intra 60.3*.
Screening C[C@H]1CN([C@@H](C)CO)C(=O)Cc2cc(NC(=O)Nc3cccc4ccccc34)ccc2O[C@H]1CN(C)Cc1ccc(C(F)(F)F)cc1 returned INS-1E rescue -80.5 and T cruzi intra 72.8*.
C[C@@H]1CN([C@H](C)CO)C(=O)c2cccc(NC(=O)c3ccc(-c4nccs4)cc3)c2O[C@H]1CN(C)Cc1ccc(-c2ccccc2)cc1 was read as INS-1E rescue -3.0 and T cruzi intra 42.9.
C[C@@H]1CN([C@H](C)CO)C(=O)c2cccc(NC(=O)Nc3ccccc3)c2O[C@H]1CN(C)Cc1ccc(C(=O)Nc2ccccc2N)cc1 was read as A1 apoptosis 2 1.6, INS-1E rescue 4.4 and T cruzi intra 76.1*.
For C[C@H]1CCCCO[C@@H](CN(C)CC2CCCCC2)[C@@H](C)CN([C@@H](C)CO)C(=O)c2cc(NC(=O)Nc3ccc(C(F)(F)F)cc3)ccc2O1 the results were A1 apoptosis 2 2.0.
For C[C@@H]1CCCCO[C@H](CN(C)Cc2ccc(C(=O)Nc3ccccc3N)cc2)[C@@H](C)CN([C@H](C)CO)C(=O)c2cc(NS(=O)(=O)c3ccccc3)ccc2O1 the results were A1 apoptosis 2 -1.3.
C[C@H](CO)N1C[C@H](C)[C@H](CN(C)Cc2ccc3c(c2)OCO3)OCc2cnnn2CCCC1=O was read as A1 apoptosis 2 -0.5 and T cruzi intra -6.6.
For C[C@H](CO)N1C[C@H](C)[C@@H](CN(C)Cc2ccc(C(=O)Nc3ccccc3N)cc2)Oc2c(NC(=O)c3nc4ccccc4s3)cccc2C1=O the results were A1 apoptosis 2 0.0, INS-1E rescue 1.8 and T cruzi intra 70.9*.
For C[C@@H]1CCCCO[C@@H](CN(C)C(=O)Nc2ccc(C(F)(F)F)cc2)[C@@H](C)CN([C@H](C)CO)C(=O)c2cc(NC(=O)Nc3ccc(C(F)(F)F)cc3)ccc2O1 the results were INS-1E rescue -3.4 and T cruzi intra 68.8*.
`C[C@H](CO)N1C[C@H](C)[C@@H](CN(C)S(=O)(=O)c2cccs2)Oc2c(NC(=O)Nc3ccc(C(F)(F)F)cc3)cccc2C1=O` gave A1 apoptosis 2 0.3, INS-1E rescue -4.1 and T cruzi intra -9.9.
Screening C[C@H](CO)N1C[C@H](C)[C@@H](CN(C)S(=O)(=O)c2ccccc2)Oc2c(NC(=O)Nc3ccccc3)cccc2C1=O returned A1 apoptosis 2 -0.7, INS-1E rescue -4.0 and T cruzi intra 60.9*.
Screening COc1ccc(NC(=O)N(C)C[C@@H]2Oc3ccc(NS(C)(=O)=O)cc3C(=O)N([C@@H](C)CO)C[C@H]2C)cc1 returned A1 apoptosis 2 0.1, INS-1E rescue -6.5 and T cruzi intra -28.4.
Screening C[C@H](CO)N1C[C@H](C)[C@@H](CN(C)Cc2ccc(Oc3ccccc3)cc2)Oc2c(NC(=O)c3ccc(-c4nccs4)cc3)cccc2C1=O returned A1 apoptosis 2 0.0, INS-1E rescue -16.6 and T cruzi intra 66.9*.
For O=C(CCCCCCC(=O)N/N=C\c1cccc(Br)c1)NO the results were INS-1E rescue 68.1* and T cruzi intra -21.1.
For COc1ccc(S(=O)(=O)N(C)C[C@H]2Oc3ccc(NC(=O)Nc4ccc(C(F)(F)F)cc4)cc3CC(=O)N([C@H](C)CO)C[C@H]2C)cc1 the results were A1 apoptosis 2 -0.3, INS-1E rescue 2.8 and T cruzi intra 64.7*.
For CC(C)NC(=O)N(C)C[C@H]1OCCCC[C@@H](C)Oc2ccc(NS(C)(=O)=O)cc2C(=O)N([C@@H](C)CO)C[C@@H]1C the results were A1 apoptosis 2 0.3.
`COc1ccc(NC(=O)Nc2ccc3c(c2)CC(=O)N([C@H](C)CO)C[C@@H](C)[C@@H](CN(C)Cc2ccc(Oc4ccccc4)cc2)O3)cc1` gave INS-1E rescue -22.4 and T cruzi intra 71.7*.
